According to ChEMBL document CHEMBL4354879, “Bioisosteric Discovery of NPA101.3, a Second-Generation RET/VEGFR2 Inhibitor Optimized for Single-Agent Polypharmacology” (J Med Chem, 2020):
Activity calls are given as the source filed them. The calls are words filed in the database; no cut-off is given here.

What was measured:
[1] = Toxicity in BALB/c nu/nu mouse assessed as change in phosphorus level at 10 mg/kg, po administered daily for 7 days; type: organism-based; settings: in vivo, 168 h
[2] = target: T1, SHC-transforming protein 1 (Homo sapiens) (UniProt P29353); experiment: Effect on SHC phosphorylation in RET deficient human PC9 cells at 1 to 100 nM measured after 2 hrs by western blot analysis
T1 sequence (whole entry): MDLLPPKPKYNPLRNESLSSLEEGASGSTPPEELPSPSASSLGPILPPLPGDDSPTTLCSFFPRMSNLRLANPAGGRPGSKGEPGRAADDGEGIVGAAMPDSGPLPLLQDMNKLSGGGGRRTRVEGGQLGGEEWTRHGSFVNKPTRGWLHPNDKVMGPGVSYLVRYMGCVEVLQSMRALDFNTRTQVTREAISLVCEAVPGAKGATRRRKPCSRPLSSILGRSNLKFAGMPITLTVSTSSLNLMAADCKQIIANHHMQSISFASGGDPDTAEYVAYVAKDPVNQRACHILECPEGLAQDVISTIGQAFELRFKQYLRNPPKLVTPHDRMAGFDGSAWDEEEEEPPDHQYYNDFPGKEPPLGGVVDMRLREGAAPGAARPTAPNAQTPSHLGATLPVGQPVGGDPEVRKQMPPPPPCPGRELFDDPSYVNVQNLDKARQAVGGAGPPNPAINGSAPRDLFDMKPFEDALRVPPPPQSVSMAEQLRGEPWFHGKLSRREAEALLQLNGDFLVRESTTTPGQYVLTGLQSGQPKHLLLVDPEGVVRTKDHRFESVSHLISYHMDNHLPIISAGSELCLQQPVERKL

[3] = target: Vascular endothelial growth factor receptor 2 (Homo sapiens, UniProt P35968); experiment: Inhibition of recombinant human His-tagged VEGFR2 cytoplasmic domain (789 to 1356 residues) expressed in baculovirus expression system using peptide substrate preincubated for 60 mins followed by substrate addition by microfluidic assay
Vascular endothelial growth factor receptor 2, sequence (P35968 whole entry, the tested form may be a part): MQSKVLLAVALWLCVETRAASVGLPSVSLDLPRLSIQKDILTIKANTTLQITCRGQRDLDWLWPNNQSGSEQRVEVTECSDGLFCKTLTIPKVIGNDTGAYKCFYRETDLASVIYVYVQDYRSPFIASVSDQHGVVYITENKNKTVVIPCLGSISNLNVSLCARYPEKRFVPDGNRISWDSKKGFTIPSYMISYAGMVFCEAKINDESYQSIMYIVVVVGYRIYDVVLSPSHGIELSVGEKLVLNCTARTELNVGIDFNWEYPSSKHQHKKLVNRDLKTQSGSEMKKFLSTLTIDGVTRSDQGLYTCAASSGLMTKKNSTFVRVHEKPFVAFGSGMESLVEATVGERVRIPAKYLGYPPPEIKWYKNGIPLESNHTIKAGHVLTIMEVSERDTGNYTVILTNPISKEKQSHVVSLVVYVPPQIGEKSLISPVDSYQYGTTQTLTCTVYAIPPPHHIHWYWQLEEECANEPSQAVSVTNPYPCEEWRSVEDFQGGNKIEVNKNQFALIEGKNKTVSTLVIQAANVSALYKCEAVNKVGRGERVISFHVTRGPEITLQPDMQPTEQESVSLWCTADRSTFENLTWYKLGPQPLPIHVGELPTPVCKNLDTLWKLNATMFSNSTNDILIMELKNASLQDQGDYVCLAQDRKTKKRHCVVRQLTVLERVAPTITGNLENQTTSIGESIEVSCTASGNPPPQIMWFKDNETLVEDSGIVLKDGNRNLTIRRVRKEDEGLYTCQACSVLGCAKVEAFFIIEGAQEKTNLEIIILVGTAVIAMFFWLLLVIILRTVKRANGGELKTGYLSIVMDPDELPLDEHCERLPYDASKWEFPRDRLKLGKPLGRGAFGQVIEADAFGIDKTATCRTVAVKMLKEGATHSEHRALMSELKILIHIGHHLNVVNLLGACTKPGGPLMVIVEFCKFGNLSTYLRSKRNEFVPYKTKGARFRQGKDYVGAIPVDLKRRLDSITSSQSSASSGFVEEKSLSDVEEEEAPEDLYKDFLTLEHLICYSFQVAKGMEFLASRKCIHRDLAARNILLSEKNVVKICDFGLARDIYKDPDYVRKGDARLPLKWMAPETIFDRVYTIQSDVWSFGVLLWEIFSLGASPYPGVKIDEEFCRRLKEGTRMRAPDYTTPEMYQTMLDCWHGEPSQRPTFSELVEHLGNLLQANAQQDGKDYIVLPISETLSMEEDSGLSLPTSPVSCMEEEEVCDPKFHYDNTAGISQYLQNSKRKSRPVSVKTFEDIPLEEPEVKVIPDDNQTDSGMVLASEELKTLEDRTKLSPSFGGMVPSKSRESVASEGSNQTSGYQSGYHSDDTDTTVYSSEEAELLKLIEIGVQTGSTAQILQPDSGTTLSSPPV

[4] = target: Voltage-gated inwardly rectifying potassium channel KCNH2 (Homo sapiens, UniProt Q12809); experiment: Inhibition of human ERG expressed in HEK293 cells by patch clamp assay
Voltage-gated inwardly rectifying potassium channel KCNH2, sequence (Q12809 whole entry): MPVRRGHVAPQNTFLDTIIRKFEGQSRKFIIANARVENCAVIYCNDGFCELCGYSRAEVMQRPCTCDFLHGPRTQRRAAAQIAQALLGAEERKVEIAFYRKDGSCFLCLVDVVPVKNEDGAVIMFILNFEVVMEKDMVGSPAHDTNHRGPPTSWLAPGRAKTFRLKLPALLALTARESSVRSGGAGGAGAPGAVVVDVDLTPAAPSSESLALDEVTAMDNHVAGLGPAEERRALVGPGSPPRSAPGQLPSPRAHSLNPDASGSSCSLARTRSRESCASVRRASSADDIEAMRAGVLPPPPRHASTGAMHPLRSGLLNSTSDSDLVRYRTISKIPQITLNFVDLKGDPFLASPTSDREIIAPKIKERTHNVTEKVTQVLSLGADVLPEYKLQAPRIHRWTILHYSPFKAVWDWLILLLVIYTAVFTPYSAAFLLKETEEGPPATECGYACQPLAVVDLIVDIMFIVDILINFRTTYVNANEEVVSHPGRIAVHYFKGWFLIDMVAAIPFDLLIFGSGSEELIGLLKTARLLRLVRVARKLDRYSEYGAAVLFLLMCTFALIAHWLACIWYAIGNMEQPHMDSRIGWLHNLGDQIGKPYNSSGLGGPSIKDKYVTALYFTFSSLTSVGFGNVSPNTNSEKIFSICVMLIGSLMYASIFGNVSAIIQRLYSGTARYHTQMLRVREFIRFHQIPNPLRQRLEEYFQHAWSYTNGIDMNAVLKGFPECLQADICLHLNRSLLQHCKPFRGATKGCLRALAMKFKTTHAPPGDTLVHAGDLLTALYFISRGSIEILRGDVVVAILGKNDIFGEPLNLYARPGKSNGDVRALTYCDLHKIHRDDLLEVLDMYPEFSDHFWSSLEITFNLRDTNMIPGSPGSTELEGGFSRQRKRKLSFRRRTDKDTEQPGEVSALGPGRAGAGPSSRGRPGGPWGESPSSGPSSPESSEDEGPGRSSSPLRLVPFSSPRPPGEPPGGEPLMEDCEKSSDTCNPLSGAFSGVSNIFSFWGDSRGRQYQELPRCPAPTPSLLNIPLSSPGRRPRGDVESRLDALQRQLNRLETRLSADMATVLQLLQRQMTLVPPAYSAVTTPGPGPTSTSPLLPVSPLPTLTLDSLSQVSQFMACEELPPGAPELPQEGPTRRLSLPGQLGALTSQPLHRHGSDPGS

Mus musculus [5] = experiment: Antitumor activity against BALB/c nu/nu mouse implanted with mouse NIH/3T3 cells harboring HRAS G12V mutant assessed as reduction in tumor formation at 1 to 10 mg/kg, po administered once daily via gavage for 3 days; type: functional, organism-based
How it was run: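 Nude mice (female BALB/c nu/nu, 6 weeks old) received subcutaneous dorsal inoculation (both sides) of NIH3T3 cells transformed by RET/C634Y (200000) or HRAS/G12V (50000). Four days later, before tumors appeared, mice were randomized to 1.0, 3.0 or 10 mg/kg/day oral gavage (8 mice/group) or vehicle (8 mice). Vehicle was 80% H2O, 19.875% Tween 20, 0.125% xanthan gum. Tumors were measured by caliper every 2–3 days, with volume = A×B²/2.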

[6] = target: MAP kinase-interacting serine/threonine-protein kinase 2 (Homo sapiens) (UniProt Q9HBH9); experiment: Binding affinity to wild-type human partial length MKNK2 (G63 to S388 residues) expressed in mammalian expression system at 100 nM by Kinomescan method relative to control
MAP kinase-interacting serine/threonine-protein kinase 2 (Homo sapiens), sequence (Q9HBH9 whole entry, looked up, the tested form may be a part, canonical isoform): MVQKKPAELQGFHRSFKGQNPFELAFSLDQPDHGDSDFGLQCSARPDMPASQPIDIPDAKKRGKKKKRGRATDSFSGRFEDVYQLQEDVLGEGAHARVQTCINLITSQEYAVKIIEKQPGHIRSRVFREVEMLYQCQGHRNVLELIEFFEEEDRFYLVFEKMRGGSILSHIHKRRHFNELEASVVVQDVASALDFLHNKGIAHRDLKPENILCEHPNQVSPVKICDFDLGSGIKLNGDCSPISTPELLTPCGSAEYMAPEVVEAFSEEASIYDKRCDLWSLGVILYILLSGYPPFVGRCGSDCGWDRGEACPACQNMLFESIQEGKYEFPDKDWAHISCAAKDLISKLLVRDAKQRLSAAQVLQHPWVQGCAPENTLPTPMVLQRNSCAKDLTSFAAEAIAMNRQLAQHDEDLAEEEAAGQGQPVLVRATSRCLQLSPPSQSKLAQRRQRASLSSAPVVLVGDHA

[7] = test system: Proto-oncogene tyrosine-protein kinase receptor Ret (Homo sapiens), P07949 [C634W]; experiment: Inhibition of Ret isoform 9 C634W mutant in human TT cells assessed as reduction in SHC phosphorylation at 0.3 to 30 nM measured after 2 hrs by Western blot analysis; type: cell-based
[8] = target: Proto-oncogene tyrosine-protein kinase receptor Ret (Homo sapiens, UniProt P07949); experiment: Inhibition of recombinant human GST-tagged RET cytoplasmic domain (658 to 1114 residues) expressed in baculovirus expression system using 5'FAM-EPLYWSFPA as substrate preincubated for 60 mins followed by substrate addition by microfluidic assay
[9] = test system: GTPase HRas (Homo sapiens), P01112 [G12V]; experiment: Inhibition of HRAS G12V mutant (unknown origin) expressed in mouse NIH/3T3 cells assessed as reduction in cell proliferation up to 100 nM supplemented with fresh medium containing compound for every 2 to 3 days measured at 2 days interval during compound dosing; type: cell-based
GTPase HRas (Homo sapiens), P01112 [G12V], sequence (P01112 whole entry G12V): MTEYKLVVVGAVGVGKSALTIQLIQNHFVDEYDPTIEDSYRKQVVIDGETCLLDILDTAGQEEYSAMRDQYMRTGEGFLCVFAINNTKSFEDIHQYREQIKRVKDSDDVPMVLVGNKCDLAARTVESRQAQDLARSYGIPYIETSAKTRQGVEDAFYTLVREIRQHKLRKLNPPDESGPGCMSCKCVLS
How it was run: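 NIH3T3 transformants seeded 10000/well in 2% calf serum; next day drug or vehicle added, medium changed every 2–3 days; cells counted every 2 days; IC50 from curve fit of last-day counts.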

[10] = target: T1, SHC-transforming protein 1 (Homo sapiens); experiment: Effect on SHC phosphorylation in RET deficient human Calu1 cells at 1 to 100 nM measured after 2 hrs by western blot analysis
[11] = target: NT-3 growth factor receptor (Homo sapiens) (UniProt Q16288); experiment: Binding affinity to wild-type human partial length TRKC (Q531 to G825 residues) expressed in mammalian expression system at 100 nM by Kinomescan method relative to control
[12] = target: T1, SHC-transforming protein 1 (Homo sapiens); experiment: Effect on SHC phosphorylation in RET deficient human BCPAP cells at 1 to 100 nM measured after 2 hrs by western blot analysis; type: cell-based
[13] = test system: Proto-oncogene tyrosine-protein kinase receptor Ret (Homo sapiens), P07949 [M918T]; experiment: Inhibition of Ret isoform 9 M918T mutant in human MZ-CRC-1 cells assessed as reduction in phosphorylation at Y1062 residue at 0.3 to 30 nM measured after 2 hrs by Western blot analysis; type: cell-based
[14] = target: Macrophage colony-stimulating factor 1 receptor (Homo sapiens, UniProt P07333); experiment: Inhibition of recombinant human His-tagged CSF1R cytoplasmic domain (538 to 910 residues) expressed in baculovirus expression system using peptide substrate preincubated for 60 mins followed by substrate addition by microfluidic assay
Mus musculus [15] = experiment: In vivo inhibition of RET isoform 9 C634Y mutant transfected in mouse NIH/3T3 cells implanted BALB/c nu/nu mouse assessed as reduction in MAPK phosphorylation in tumor at 1 mg/kg, po administered once daily via gavage for 3 days measured 3 hrs post-last dose by Western blot analysis
[16] = Toxicity in BALB/c nu/nu mouse assessed as change in alkaline phosphatase level at 10 mg/kg, po administered daily for 7 days; type: organism-based; settings: in vivo, 168 h
How it was run: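 Mice dosed orally with 10 mg/kg/day for 7 days; standard blood markers of organ damage measured.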

[17] = target: Centrosomal protein 43/RET (Homo sapiens) (UniProt P07949+O95684); experiment: Inhibition of FGFR1OP/RET isoform 9 (unknown origin) expressed in mouse NIH/3T3 cells assessed as reduction in RET phosphorylation at Y1062 residue at 1 to 100 nM measured after 2 hrs by Western blot analysis; type: cell-based
Centrosomal protein 43/RET (Homo sapiens), sequence (O95684 whole entry, looked up, canonical isoform): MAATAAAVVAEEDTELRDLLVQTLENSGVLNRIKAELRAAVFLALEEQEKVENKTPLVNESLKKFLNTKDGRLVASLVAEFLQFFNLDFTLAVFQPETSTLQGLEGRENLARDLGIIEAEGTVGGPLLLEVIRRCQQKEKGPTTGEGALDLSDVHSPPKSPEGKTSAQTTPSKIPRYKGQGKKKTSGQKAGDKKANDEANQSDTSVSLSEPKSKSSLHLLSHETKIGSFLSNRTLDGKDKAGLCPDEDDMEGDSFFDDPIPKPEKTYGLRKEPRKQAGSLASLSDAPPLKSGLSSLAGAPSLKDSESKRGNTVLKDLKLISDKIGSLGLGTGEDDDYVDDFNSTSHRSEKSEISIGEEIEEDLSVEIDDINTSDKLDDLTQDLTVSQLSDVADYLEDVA
Centrosomal protein 43/RET (Homo sapiens), sequence (P07949 whole entry, looked up, canonical isoform): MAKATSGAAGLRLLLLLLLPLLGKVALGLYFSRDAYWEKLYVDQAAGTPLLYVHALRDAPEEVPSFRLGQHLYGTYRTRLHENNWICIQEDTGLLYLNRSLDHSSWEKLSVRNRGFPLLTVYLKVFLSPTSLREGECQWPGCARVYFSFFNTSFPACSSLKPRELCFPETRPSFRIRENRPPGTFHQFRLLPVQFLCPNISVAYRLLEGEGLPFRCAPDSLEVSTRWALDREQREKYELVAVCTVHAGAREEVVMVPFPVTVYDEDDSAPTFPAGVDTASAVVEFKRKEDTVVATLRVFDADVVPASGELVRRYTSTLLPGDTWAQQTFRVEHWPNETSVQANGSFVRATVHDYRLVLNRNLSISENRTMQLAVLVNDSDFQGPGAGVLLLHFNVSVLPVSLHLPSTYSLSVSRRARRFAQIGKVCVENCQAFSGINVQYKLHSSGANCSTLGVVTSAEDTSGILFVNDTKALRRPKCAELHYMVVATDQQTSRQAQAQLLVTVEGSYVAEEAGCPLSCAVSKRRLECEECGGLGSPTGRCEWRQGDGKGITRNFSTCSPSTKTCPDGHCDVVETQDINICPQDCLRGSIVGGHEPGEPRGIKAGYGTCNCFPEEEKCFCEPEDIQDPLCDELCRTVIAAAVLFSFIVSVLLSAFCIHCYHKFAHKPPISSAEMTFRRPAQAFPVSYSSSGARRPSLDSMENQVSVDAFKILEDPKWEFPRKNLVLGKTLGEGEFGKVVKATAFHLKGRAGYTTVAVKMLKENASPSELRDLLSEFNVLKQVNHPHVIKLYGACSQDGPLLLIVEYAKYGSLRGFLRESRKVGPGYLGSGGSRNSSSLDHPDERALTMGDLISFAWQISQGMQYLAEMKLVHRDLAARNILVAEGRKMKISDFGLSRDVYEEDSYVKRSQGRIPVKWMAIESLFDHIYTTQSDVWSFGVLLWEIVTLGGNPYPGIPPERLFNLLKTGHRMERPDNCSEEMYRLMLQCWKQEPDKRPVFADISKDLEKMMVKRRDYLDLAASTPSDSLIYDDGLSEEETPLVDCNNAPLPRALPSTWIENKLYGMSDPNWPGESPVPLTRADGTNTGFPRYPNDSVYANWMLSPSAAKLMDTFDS
How it was run: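 Serum-starved RAT1 (RET point mutants) or NIH3T3 (RET rearrangements) cells expressing short RET-9 isoform, treated 2 h; 50 μg total lysate immunoblotted with anti-phospho-Y1062 and anti-phospho-Y905 RET antibodies, normalized to total RET; ECL detection. Compound from 50 mM DMSO stock diluted in growth medium.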

Mus musculus [18] = experiment: In vivo inhibition of RET isoform 9 C634Y mutant transfected in mouse NIH/3T3 cells implanted BALB/c nu/nu mouse assessed as reduction in RET phosphorylation at Y905 residue at 3 mg/kg, po administered once daily via gavage for 2 days measured 3 hrs post-last dose by Western blot analysis

- Activity [2]: inactive
- IC50 [3]: 3 nM
- Activity [6]: > 90%
- inhibition [7]: Active
- IC50 [8]: 1 nM
- inhibition [9]: inactive
- Activity [10]: inactive
- Activity [11]: > 90%
- Activity [12]: inactive
- inhibition [13]: Active
- IC50 [14]: 46 nM
- inhibition [17]: Active
SMILES: CC(C)(C)c1cc(NC(=O)Cc2ccc(-n3cnc4cc(-c5ccc(S(C)(=O)=O)cc5)ccc43)cc2)no1
- Activity [1]: Non-Toxic
- IC50 [4]: 7570 nM
- Activity (Mus musculus [5]): inactive
- inhibition (Mus musculus [15]): Active
- Activity [16]: Non-Toxic
- inhibition (Mus musculus [18]): Active
